# Reference: ChEMBL document CHEMBL3414433, “Discovery and profiling of a selective and efficacious Syk inhibitor” (J Med Chem, 2015)
# Calls of active or inactive are those of the source. The rule behind the calls is not given here.
# Columns and labels:
# Rattus norvegicus [1] = assay: Dose normalized AUC in Sprague-Dawley rat at 1 mg/kg, iv administered as cassette dosing; type: ADME, organism-based; design: dose 1 mg/kg, route intravenous; details: in vivo
# Summary of the method: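 Rat PK: i.v. 1 mg/kg in NMP/PEG200 (3:7); p.o. 3 mg/kg in CMC/water/Tween (0.5:99:0.5). Exposure values dose normalized.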
# [2] = biological target: Interleukin-1 receptor-associated kinase 1 (Homo sapiens, UniProt P51617); assay: Competitive binding affinity to human IRAK1
# [3] = biological target: STE20-like serine/threonine-protein kinase (Homo sapiens, UniProt Q9H2G2); assay: Competitive binding affinity to human SLK
# [4] = biological target: Tyrosine-protein kinase SYK (Homo sapiens, UniProt P43405); assay: Competitive binding affinity to human SYK
# Summary of the method: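 Kd was then determined for the kinases affected at that concentration.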
# [5] = biological target: T1, Tyrosine-protein kinase ZAP-70 (Homo sapiens, UniProt P43403); assay: Competitive binding affinity to human ZAP70
# T1 sequence (P43403 whole entry): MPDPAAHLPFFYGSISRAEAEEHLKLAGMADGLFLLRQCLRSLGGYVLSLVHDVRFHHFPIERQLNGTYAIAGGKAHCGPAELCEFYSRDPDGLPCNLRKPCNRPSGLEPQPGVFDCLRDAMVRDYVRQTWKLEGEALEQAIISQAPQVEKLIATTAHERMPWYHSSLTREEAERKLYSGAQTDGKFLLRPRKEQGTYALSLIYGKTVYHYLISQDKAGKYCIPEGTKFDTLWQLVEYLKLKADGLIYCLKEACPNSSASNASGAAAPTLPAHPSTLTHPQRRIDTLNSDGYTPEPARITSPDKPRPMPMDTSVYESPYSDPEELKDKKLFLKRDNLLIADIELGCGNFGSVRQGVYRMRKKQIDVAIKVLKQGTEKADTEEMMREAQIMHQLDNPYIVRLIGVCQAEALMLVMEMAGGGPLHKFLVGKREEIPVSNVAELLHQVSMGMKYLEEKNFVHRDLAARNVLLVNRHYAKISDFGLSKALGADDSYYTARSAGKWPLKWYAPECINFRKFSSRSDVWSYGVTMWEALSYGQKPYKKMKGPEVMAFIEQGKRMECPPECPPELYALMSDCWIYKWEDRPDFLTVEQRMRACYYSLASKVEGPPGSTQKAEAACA
# [6] = Drug uptake in Lewis rat blood at 22 mg/kg, po measured after 24 hrs; type: ADME, organism-based; design: dose 22 mg/kg, route oral; details: read-out: Drug uptake
# Summary of the method: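 Single oral dose of 22 mg/kg to Lewis rats; blood sampled at 2, 4 and 24 h after dosing for compound level and ex vivo FcγR-induced phospho-SLP76 in peripheral blood monocytes.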
# Rattus norvegicus [7] = assay: Antiarthritic activity in Lewis rat collagen-induced arthritis model assessed as reduction of joint damage/erosions in hind paw at 3 to 30 mg/kg, po qd administered on day 15 post immunization measured after day 28 by Giemsa/safranin O staining-based assay; type: functional, organism-based
# Summary of the method: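 Female Lewis rats (140−160 g), arthritis induced by porcine collagen immunization (day 0) and boost (day 7); rats with swollen joints randomized, dosed orally once daily from day 15 to day 28. Hind paws taken on day 28, fixed in 10% buffered formalin for 48 h, decalcified over 16 days, paraffin-embedded; 3 μm sections stained with Giemsa and safranin O and scored.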
# Rattus norvegicus [8] = organism: Rattus norvegicus; assay: Hepatotoxicity in rat assessed as single necrosis of hepatocytes measured for 4 weeks by GLP study; type: toxicity, organism-based, Hepatocyte; details: 672 h
# Rattus norvegicus [9] = organism: Rattus norvegicus; assay: Hepatotoxicity in rat assessed as portal inflammation measured for 4 weeks by GLP study; type: toxicity, organism-based; details: in vivo, 672 h
# Interleukin-1 receptor-associated kinase 1, sequence (P51617 whole entry): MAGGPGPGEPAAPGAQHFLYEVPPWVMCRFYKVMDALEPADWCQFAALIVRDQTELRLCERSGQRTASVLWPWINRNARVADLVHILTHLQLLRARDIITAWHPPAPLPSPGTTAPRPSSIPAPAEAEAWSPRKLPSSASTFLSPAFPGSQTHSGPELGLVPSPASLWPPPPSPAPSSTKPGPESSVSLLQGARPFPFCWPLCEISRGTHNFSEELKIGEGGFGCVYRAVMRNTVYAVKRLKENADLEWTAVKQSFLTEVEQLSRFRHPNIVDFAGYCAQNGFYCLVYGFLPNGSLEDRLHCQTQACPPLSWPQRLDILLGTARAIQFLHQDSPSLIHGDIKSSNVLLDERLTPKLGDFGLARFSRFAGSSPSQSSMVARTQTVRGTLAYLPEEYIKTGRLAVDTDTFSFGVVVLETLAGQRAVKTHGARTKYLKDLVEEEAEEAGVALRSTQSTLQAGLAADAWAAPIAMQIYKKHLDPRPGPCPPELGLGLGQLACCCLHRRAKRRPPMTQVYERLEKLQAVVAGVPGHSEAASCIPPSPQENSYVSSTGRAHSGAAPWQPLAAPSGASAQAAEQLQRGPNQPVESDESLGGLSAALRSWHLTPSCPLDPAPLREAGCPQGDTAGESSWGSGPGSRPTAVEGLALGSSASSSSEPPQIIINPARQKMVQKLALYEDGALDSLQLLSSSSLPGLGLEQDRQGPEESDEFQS
# STE20-like serine/threonine-protein kinase, sequence (Q9H2G2 whole entry): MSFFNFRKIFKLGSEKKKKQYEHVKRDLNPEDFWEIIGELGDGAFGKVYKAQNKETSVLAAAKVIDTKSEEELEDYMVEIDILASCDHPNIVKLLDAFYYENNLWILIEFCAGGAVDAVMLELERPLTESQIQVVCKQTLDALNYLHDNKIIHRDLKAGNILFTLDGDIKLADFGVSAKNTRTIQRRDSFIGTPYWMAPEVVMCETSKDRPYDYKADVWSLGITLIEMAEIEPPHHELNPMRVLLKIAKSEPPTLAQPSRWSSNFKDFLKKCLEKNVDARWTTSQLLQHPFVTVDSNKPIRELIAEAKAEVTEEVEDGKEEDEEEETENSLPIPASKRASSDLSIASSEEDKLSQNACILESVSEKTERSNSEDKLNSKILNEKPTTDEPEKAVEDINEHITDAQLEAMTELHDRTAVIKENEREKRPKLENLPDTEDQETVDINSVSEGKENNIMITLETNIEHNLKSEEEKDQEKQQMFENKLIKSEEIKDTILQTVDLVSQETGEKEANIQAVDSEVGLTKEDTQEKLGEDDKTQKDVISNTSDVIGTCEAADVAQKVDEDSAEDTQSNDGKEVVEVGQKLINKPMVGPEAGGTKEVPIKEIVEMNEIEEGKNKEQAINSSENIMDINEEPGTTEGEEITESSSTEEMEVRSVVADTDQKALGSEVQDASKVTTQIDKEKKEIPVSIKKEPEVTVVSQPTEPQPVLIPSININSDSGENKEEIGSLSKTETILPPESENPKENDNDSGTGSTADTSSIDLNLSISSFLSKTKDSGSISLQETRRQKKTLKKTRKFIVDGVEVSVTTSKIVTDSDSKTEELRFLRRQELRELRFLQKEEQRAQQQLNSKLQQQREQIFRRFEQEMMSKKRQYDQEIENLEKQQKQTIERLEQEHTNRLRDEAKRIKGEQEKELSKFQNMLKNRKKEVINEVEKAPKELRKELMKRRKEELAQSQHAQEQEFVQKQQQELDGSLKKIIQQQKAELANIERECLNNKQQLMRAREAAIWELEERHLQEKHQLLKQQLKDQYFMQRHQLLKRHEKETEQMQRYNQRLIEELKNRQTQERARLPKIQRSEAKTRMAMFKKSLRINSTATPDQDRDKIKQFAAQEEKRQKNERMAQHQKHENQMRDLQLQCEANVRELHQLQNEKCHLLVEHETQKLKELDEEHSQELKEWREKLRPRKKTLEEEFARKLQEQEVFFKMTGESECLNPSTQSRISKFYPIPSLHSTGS
compound,measurement,setting,value
NC(=O)c1nnc(N[C@@H]2CCCC[C@@H]2N)nc1Nc1cccc2cc[nH]c12,AUC/dose,Rattus norvegicus [1],1459 nM·h
same,Kd,[2],67 nM
same,Kd,[3],380 nM
same,Kd,[4],0.64 nM
same,Kd,[5],65 nM
same,concentration at 24 h,[6],300 nM
same,Activity,Rattus norvegicus [7],Active
same,Activity,Rattus norvegicus [8],Toxic
same,Activity,Rattus norvegicus [9],Toxic
